According to ChEMBL document CHEMBL1129275, “Synthesis and in vitro and in vivo characteristics of an iodinated analogue of the beta-adrenoceptor antagonist carazolol” (J Med Chem, 1996):

Legend:
Oryctolagus cuniculus [1] = test: Cerebral biodistribution pattern of [123I]- ligand was evaluated in frontal cortex of anesthetized rabbit after Intravenous injection of 50 uCi after 6 hr; type: ADME, organism-based; details: in vivo
In short: (§1)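 Male New Zealand white rabbits (2.5–3.5 kg), anesthetized with xylazine 5 mg/kg plus ketamine 30 mg/kg im, given 50 µCi radioligand (specific activity >5000 Ci/mmol) iv via ear vein. Euthanized at set times by pentobarbital 200 mg/kg im, n = 3/time point. Organs removed and weighed, gamma-counted, decay/weight corrected; expressed as % ID x kg body weight/g tissue, mean ± SEM.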

Oryctolagus cuniculus [2] = test: Biodistribution pattern of [123I]- ligand was evaluated in left atrial muscle of anesthetized rabbit after Intravenous injection of 50 uCi after 2 hr; type: ADME, organism-based, Muscle tissue; details: in vivo
In short: (§2)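 Male New Zealand white rabbits, 2.5–3.5 kg, anesthetized with 5 mg/kg xylazine plus 30 mg/kg ketamine im. Each received 50 uCi radioligand (specific activity > 5000 Ci/mmol) iv via ear vein. Animals were killed with 200 mg/kg pentobarbital im at the set time. Blood was drawn by intracardiac puncture and organs weighed. Gamma counting was decay-corrected, expressed as %ID x kg body weight/g tissue, mean ± SEM, n = 3/time point.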

Oryctolagus cuniculus [3] = test: Cerebral biodistribution pattern of [123I]- ligand was evaluated in cerebellum of anesthetized rabbit after Intravenous injection of 50 uCi after 24 hr; type: ADME, organism-based; details: in vivo; in short: as §1
Oryctolagus cuniculus [4] = test: Biodistribution pattern of [123I]- ligand was evaluated in lung of anesthetized rabbit after Intravenous injection of 50 uCi after 4 hr; type: ADME, organism-based; details: in vivo; in short: as §2
Oryctolagus cuniculus [5] = test: Biodistribution pattern of [123I]- ligand was evaluated in intestine of anesthetized rabbit after Intravenous injection of 50 uCi after 5 min; type: ADME, organism-based; details: in vivo; in short: as §2
Oryctolagus cuniculus [6] = test: Cerebral biodistribution pattern of [123I]- ligand was evaluated in striatum of anesthetized rabbit after Intravenous injection of 50 uCi after 2 hr; type: ADME, organism-based; details: in vivo; in short: as §1
Oryctolagus cuniculus [7] = test: Biodistribution pattern of [123I]- ligand was evaluated in left atrial muscle of anesthetized rabbit after Intravenous injection of 50 uCi after 1 hr; type: ADME, organism-based, Muscle tissue; details: in vivo; in short: as §2
Oryctolagus cuniculus [8] = test: Biodistribution pattern of [123I]- ligand was evaluated in fat of anesthetized rabbit after Intravenous injection of 50 uCi after 24 hr; type: ADME, organism-based, Adipose tissue; details: in vivo; in short: as §2
Oryctolagus cuniculus [9] = test: Biodistribution pattern of [123I]- ligand was evaluated in left ventricular muscle of anesthetized rabbit after Intravenous injection of 50 uCi after 5 min; type: ADME, organism-based, Muscle tissue; details: in vivo; in short: as §2
Oryctolagus cuniculus [10] = test: Biodistribution pattern of [123I]- ligand was evaluated in lung of anesthetized rabbit after Intravenous injection of 50 uCi after 30 min; type: ADME, organism-based; details: in vivo, 0.5 h; in short: as §2
Oryctolagus cuniculus [11] = test: Biodistribution pattern of [123I]- ligand was evaluated in lung of anesthetized rabbit after Intravenous injection of 50 uCi after 2 hr; type: ADME, organism-based; details: in vivo; in short: as §2
Oryctolagus cuniculus [12] = test: Biodistribution pattern of [123I]- ligand was evaluated in muscle of anesthetized rabbit after Intravenous injection of 50 uCi after 2 hr; type: ADME, organism-based, Muscle tissue; details: in vivo; in short: as §2
Oryctolagus cuniculus [13] = test: […] biodistribution pattern of [123I]- ligand was evaluated in kidney of anesthetized rabbit after Intravenous injection of 50 uCi after 24 hr; type: ADME, organism-based; details: in vivo; in short: as §1
Oryctolagus cuniculus [14] = test: Cerebral biodistribution pattern of [123I]- ligand was evaluated in hypothalamus of anesthetized rabbit after Intravenous injection of 50 uCi after 2 hr; type: ADME, organism-based; details: in vivo; in short: as §1
Oryctolagus cuniculus [15] = test: Biodistribution pattern of [123I]- ligand was evaluated in fat of anesthetized rabbit after Intravenous injection of 50 uCi after 4 hr; type: ADME, organism-based, Adipose tissue; details: in vivo; in short: as §2
Oryctolagus cuniculus [16] = test: Biodistribution pattern of [123I]- ligand was evaluated in kidney of anesthetized rabbit after Intravenous injection of 50 uCi after 30 min; type: ADME, organism-based; details: in vivo, 0.5 h; in short: as §2
Oryctolagus cuniculus [17] = test: Cerebral biodistribution pattern of [123I]- ligand was evaluated in frontal cortex of anesthetized rabbit after Intravenous injection of 50 uCi after 24 hr; type: ADME, organism-based; details: in vivo; in short: as §1
Oryctolagus cuniculus [18] = test: Biodistribution pattern of [123I]- ligand was evaluated in right ventricular muscle of anesthetized rabbit after Intravenous injection of 50 uCi after 30 min; type: ADME, organism-based, Muscle tissue; details: in vivo, 0.5 h; in short: as §1
Oryctolagus cuniculus [19] = test: Cerebral biodistribution pattern of [123I]- ligand was evaluated in cerebellum of anesthetized rabbit after Intravenous injection of 50 uCi after 4 hr; type: ADME, organism-based; details: in vivo; in short: as §1
Oryctolagus cuniculus [20] = test: Biodistribution pattern of [123I]- ligand was evaluated in kidney of anesthetized rabbit after Intravenous injection of 50 uCi after 5 min; type: ADME, organism-based; details: in vivo; in short: as §2
Oryctolagus cuniculus [21] = test: Biodistribution pattern of [123I]- ligand was evaluated in intestine of anesthetized rabbit after Intravenous injection of 50 uCi after 2 hr; type: ADME, organism-based; details: in vivo; in short: as §2
Oryctolagus cuniculus [22] = test: Cerebral biodistribution pattern of [123I]- ligand was evaluated in pituitary gland of anesthetized rabbit after Intravenous injection of 50 uCi after 1 hr; type: ADME, organism-based; details: in vivo; in short: as §1
Oryctolagus cuniculus [23] = test: Cerebral biodistribution pattern of [123I]- ligand was evaluated in thalamus of anesthetized rabbit after Intravenous injection of 50 uCi after 30 min; type: ADME, organism-based; details: in vivo, 0.5 h; in short: as §1
Oryctolagus cuniculus [24] = test: Cerebral biodistribution pattern of [123I]- ligand was evaluated in frontal cortex of anesthetized rabbit after Intravenous injection of 50 uCi after 5 min; type: ADME, organism-based; details: in vivo; in short: as §1
Oryctolagus cuniculus [25] = test: Biodistribution pattern of [123I]- ligand was evaluated in spleen of anesthetized rabbit after Intravenous injection of 50 uCi after 24 hr; type: ADME, organism-based; details: in vivo; in short: as §1
Oryctolagus cuniculus [26] = test: Biodistribution pattern of [123I]- ligand was evaluated in left ventricular muscle of anesthetized rabbit after Intravenous injection of 50 uCi after 30 min; type: ADME, organism-based, Muscle tissue; details: in vivo, 0.5 h; in short: as §2

CC(C)(/C=C/I)NC[C@H](O)COc1cccc2[nH]c3ccccc3c12
ID x kg of body weight/g of tissue (Oryctolagus cuniculus [1]): 0.05% | ID x kg of body weight/g of tissue (Oryctolagus cuniculus [2]): 0.17% | ID x kg of body weight/g of tissue (Oryctolagus cuniculus [3]): 0.07% | ID x kg of body weight/g of tissue (Oryctolagus cuniculus [4]): 0.82% | ID x kg of body weight/g of tissue (Oryctolagus cuniculus [5]): 0.16% | ID x kg of body weight/g of tissue (Oryctolagus cuniculus [6]): 0.07% | ID x kg of body weight/g of tissue (Oryctolagus cuniculus [7]): 0.16% | ID x kg of body weight/g of tissue (Oryctolagus cuniculus [8]): 0.01% | ID x kg of body weight/g of tissue (Oryctolagus cuniculus [9]): 0.52% | ID x kg of body weight/g of tissue (Oryctolagus cuniculus [10]): < 1.74% | ID x kg of body weight/g of tissue (Oryctolagus cuniculus [11]): 1.29% | ID x kg of body weight/g of tissue (Oryctolagus cuniculus [12]): 0.05% | ID x kg of body weight/g of tissue (Oryctolagus cuniculus [13]): 0.02% | ID x kg of body weight/g of tissue (Oryctolagus cuniculus [14]): 0.05% | ID x kg of body weight/g of tissue (Oryctolagus cuniculus [15]): 0.02% | ID x kg of body weight/g of tissue (Oryctolagus cuniculus [16]): < 0.29% | ID x kg of body weight/g of tissue (Oryctolagus cuniculus [17]): 0.01% | ID x kg of body weight/g of tissue (Oryctolagus cuniculus [18]): < 0.21% | ID x kg of body weight/g of tissue (Oryctolagus cuniculus [19]): 0.13% | ID x kg of body weight/g of tissue (Oryctolagus cuniculus [20]): 0.92% | ID x kg of body weight/g of tissue (Oryctolagus cuniculus [21]): 0.13% | ID x kg of body weight/g of tissue (Oryctolagus cuniculus [22]): 0.11% | ID x kg of body weight/g of tissue (Oryctolagus cuniculus [23]): < 0.1% | ID x kg of body weight/g of tissue (Oryctolagus cuniculus [24]): 0.27% | ID x kg of body weight/g of tissue (Oryctolagus cuniculus [25]): 0.03% | ID x kg of body weight/g of tissue (Oryctolagus cuniculus [26]): < 0.26%
